Here are results for one compound from ChEMBL document CHEMBL4819017 (Eur J Med Chem, 2021).

In general, IC50 refers to the concentration that gives 50% inhibition. A high value points to weaker potency.

The structures appear in SMILES notation.

This test addresses T1, Cytochrome P450 1A2 (Homo sapiens, UniProt P05177).
T1 sequence (P05177 whole entry): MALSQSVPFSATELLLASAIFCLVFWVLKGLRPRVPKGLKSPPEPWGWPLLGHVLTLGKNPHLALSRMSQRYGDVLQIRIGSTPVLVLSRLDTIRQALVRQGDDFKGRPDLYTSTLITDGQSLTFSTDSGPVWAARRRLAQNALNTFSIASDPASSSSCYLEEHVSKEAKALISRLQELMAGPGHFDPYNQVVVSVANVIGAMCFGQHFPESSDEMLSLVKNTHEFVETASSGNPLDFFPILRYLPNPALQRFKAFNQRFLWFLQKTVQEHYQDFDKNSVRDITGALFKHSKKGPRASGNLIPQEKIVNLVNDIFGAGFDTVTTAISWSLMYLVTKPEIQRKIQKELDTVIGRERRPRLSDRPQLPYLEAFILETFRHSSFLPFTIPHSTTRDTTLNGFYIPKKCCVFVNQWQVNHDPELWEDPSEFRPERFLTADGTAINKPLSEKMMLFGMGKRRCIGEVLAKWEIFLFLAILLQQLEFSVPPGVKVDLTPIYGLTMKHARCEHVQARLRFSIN
Nature of the test: Inhibition of CYP1A2 (unknown origin) using Luciferin-ME as substrate at 10 uM preincubated with enzyme and substrate for 5 mins followed by addition of NADPH regeneration system and measured after 60 mins by luminescence method. It is filed as ADME. In outline: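 P450-Glo luminescence assays with these substrates: Luciferin-ME (CYP1A2), Luciferin-PPXE (CYP3A4), Luciferin-H (CYP2C9), LuciferinH-EG (CYP2C19), Luciferin-ME-EG (CYP2D6). Compounds run in 1/3 serial dilutions from 10 µM in 0.5% DMSO with enzyme and substrate. After 5 min preincubation, NADPH regeneration reagent added; 60 min at 37 °C, then detection reagent for 30 min. Background subtracted.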

In turn, `COc1ncc2cc1NS(=O)(=O)c1cccc(c1)C(=O)NCc1cncc(c1)-c1cnc3ccc-2cn13` came in with an IC50 of over 30 µM.
